Screening data deposited in PubChem BioAssay by several laboratories.
Compounds with a hit are over-represented: about 9.6% of the library has one in this group of screens.
MT stabilizer: microtubule stabilization, imaging screen. HeLa tubulin immunostaining HCS, 24 h; share of cells brighter than vehicle mean+2SD. actives 0.83% (n = 200,000). % tubulin-high responders, % at 10 µM. AID 2205;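 active = plate Z-score above 3 for both tubulin-high and condensed-nucleus cell shares, with cell loss under 80%, at 10 µM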;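 also: anti alpha tubulin signal scored within the nucleus-defined area of each cell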
APP 5UTR inh: APP translation inhibition | SH-SY5Y APP 5'UTR-luciferase reporter, luminescence | inhibition, % at 2 µM | actives 0.82% (n = 190,000) | AID 1285;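 active = inhibition above a set limit, derived from the sample mean plus 3 SD, cut at about 45% in these data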
b-catenin transl: alters nuclear translocation of beta-catenin in HeLa cells; immunofluorescence imaging; nuclear translocation activity, % at 5 µM; actives 0.3% (n = 190,000);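 active = nuclear translocation activity above 50% at 5 µM, with a well cell count of 50 or more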;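 also: per-cell ratio of nuclear to cytoplasmic median beta-catenin stain intensity; plate controls were DMSO negative control for no effect and GSK-3 inhibitor IX positive control for full effect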
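test system = HeLa cells, endogenous beta-catenin | dosing = single 5 µM dose plus 0.02–20 µM confirmation series | times = compound treatment 24 h, 37°C, 5% CO2 | technique = beta-catenin immunofluorescence imaging with DAPI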
BaF3 parental: parental Ba/F3 viability inhibition as JAK2V617F counter-screen; CellTiter-Glo ATP luminescence; inhibition, % at 5.6 µM; actives 1.1% (n = 220,000);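 active = inhibition above a per-campaign cutoff, the mean inhibition of all tested compounds plus 3 SD, cut at about 27% in these data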;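 also: 0% = DMSO wells and 100% = JAK Inhibitor I control wells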
L major viab: Leishmania major promastigote growth inhibition. inhibition, % at 10 µM. Leishmania major promastigotes, resazurin fluorescence viability. actives 9% (n = 200,000); in the data active = inhibition above about 50%;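 also: promastigotes grown with compound for 44 hours at 28 °C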
Ba/F3 V617F tox: lowers viability of Ba/F3 cells expressing EpoR and JAK2V617F. ATP luminescence. inhibition, % at 5.6 µM. actives 1.1% (n = 220,000). AID 1446;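 active = inhibition above the campaign mean plus 3 SD over all tested compounds, cut at about 24% in these data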;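 also: cytokine-independent growth of Ba/F3 cells driven by EpoR plus mutant JAK2; 0% = DMSO-treated cells and 100% = JAK inhibitor I control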
Numbers without * were called inactive; . = no result shown.

SMILES | MT stabilizer | APP 5UTR inh | b-catenin transl | BaF3 parental | L major viab | Ba/F3 V617F tox
COc1ccc(S(=O)(=O)N(CCN2CCOCC2)Cc2cc(OC)ccc2OC)cc1 | 2 | -1 | . | 9 | 0 | 2
CCC(=O)Nc1ccc(NC(=S)NC(=O)/C=C/c2ccccc2)cc1 | 3 | 14 | 1 | 5 | 81* | -9
COc1ccc2cc(C(=O)N/N=C/c3sc4ccccc4c3O)ccc2c1 | 2 | 5 | -3 | 3 | -15 | 1
CC/C(=C/c1sc2ccccc2[n+]1CC)SC | 3 | -11 | -3 | 3 | 91* | 3
O=C(NC(=S)NCCc1ccccc1)C1CCCCC1 | 3 | -16 | -1 | 8 | 88* | 3
O=C(COc1ccc(S(=O)(=O)Nc2ccccc2)cc1)NCc1ccncc1 | 8 | 14 | -1 | 54* | 9 | -5
O=C1CN(C(=O)c2cc3ccccc3oc2=O)C(c2ccc(F)cc2)c2cc(F)ccc2N1 (centres undefined) | 3 | -16 | -5 | 4 | 16 | -2
COc1ccc(CC(=O)Nc2cccc(S(=O)(=O)N3CCCCCC3)c2)cc1OC | 2 | 16 | 0 | 4 | 84* | 0
COc1ccc(-n2c(=O)c3ccccc3n(Cc3ccccc3F)c2=O)cc1OC | 2 | 6 | 1 | 7 | 7 | 2
OCc1nc2ccccc2n1Cc1c(F)cccc1Cl | . | . | 0 | 1 | . | -5
CC(=O)c1ccc(N=Nc2ccc(N)cc2)cc1 | . | . | 0 | 2 | . | -2
COc1ccc(OC)c(C(=O)c2oc3ccccc3c2NC(C)=O)c1 | 17* | 8 | -2 | 7 | 1 | 0
Cc1ccc(CN2CCN(Cc3cccc4nccnc34)CC2CCO)cc1 (centres undefined) | . | . | 1 | 0 | . | -1
CN1CCN(Cc2cccc(Oc3ccccc3)c2)CC1 | 1 | -10 | . | 5 | 100* | 3
CCCCNCCCOc1cc(Cl)ccc1Cl | 3 | 6 | 1 | 5 | 98* | 1
Brc1ccc2nc(-c3cccs3)c(NCC3CCCO3)n2c1 (centres undefined) | 2 | -41 | -1 | 6 | 49 | 2
Cc1nc2ccccc2c(-c2ccccc2)c1CC(=O)O | 3 | -11 | -2 | 8 | -4 | 0
O=C(CSCc1c(Cl)cccc1Cl)Nc1ccccc1C(=O)N1CCOCC1 | 2 | -19 | -3 | 3 | 52* | -2
Cc1nc2c(C)cccc2c2c1CCN2c1ccccc1F | . | . | 0 | -2 | . | 3
COc1cc(/C=C/C(=O)Nc2nnc(CC(C)C)s2)cc(OC)c1OC | 3 | 0 | -1 | 1 | 59* | -3
O=C(C/C=N\OCc1ccc(Cl)cc1Cl)Nc1ccccc1 | 5 | 10 | -1 | 4 | 3 | 0
Cc1cc(/C=N/n2cnnc2)c(C)n1-c1ccc(OCc2ccc(F)cc2)cc1 | 2 | -13 | 3 | 2 | 77* | -3
Cc1ccc(CSc2nc3ccccc3c(=O)n2Cc2ccco2)cc1 | 3 | -2 | 2 | 5 | 62* | 3
CC(C)(c1ccccc1)c1ccc(OCCCN2CCNCC2)cc1 | 3 | 8 | 2 | 3 | 100* | -1
COc1ccccc1CNCC(O)(c1ccc(Cl)cc1)c1ccc(Cl)cc1 | 3 | -2 | 0 | 5 | 100* | -1
COCCN(C(=O)Cc1cccs1)C(C(=O)NCc1ccc(OC)cc1)c1ccc(C)cc1 (centres undefined) | 3 | 8 | 0 | 5 | 31 | 0
CCc1ccc(-c2nc(CN3CCCC(C(=O)NCCc4ccc(OC)c(OC)c4)C3)c(C)o2)cc1 (centres undefined) | 7 | -2 | . | 3 | 83* | 4
Cc1ccc(OCC(O)Cn2c(=N)n(Cc3ccccc3)c3ccccc32)cc1 (centres undefined) | 7 | 8 | -4 | 9 | 100* | 3
